Experimental findings from ChEMBL document CHEMBL4819003, “Optimization of novel oxidative DIMs as Nur77 modulators of the Nur77-Bcl-2 apoptotic pathway” (Eur J Med Chem, 2021) are described below.

In series [1] the target is T1, Nuclear receptor subfamily 4immunitygroup A member 1 (Homo sapiens, UniProt P22736). The series can be described thus: Binding affinity to recombinant human N-terminal His-tagged Nur77-LBD (367 to 598 residues) expressed in Escherichia coli BL21 DE3 by flourescence quenching assay. In outline: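 Human Nur77-LBD (367–598), N-terminal His tag, pET15b in E. coli BL21 DE3, Ni resin purified. Nur77-LBD at 1 µM in PBS in a quartz cell, titrated with compound over 0.01–1 µM at 25 °C. Excitation 280 nm, emission scanned 300–500 nm; peak intensity at 330 nm versus compound concentration fitted to a reported formula for Kd.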

Series [2] deals with HCT-116. Nature of the series: Induction of apoptosis in human HCT-116 cells assessed as late apoptotic cells at 0.5 uM measured after 6 hrs by Annexin V-FITC/PI staining based flow cytometry method (reference value: 0.06%). The class given is functional. In outline:
(§1)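 Cells seeded at 1×10^6 per well and treated with 0.5 µM for 6 h. Floating and adherent cells pooled, stained with Annexin V-FITC for 10 min and propidium iodide for 5 min, then analysed immediately by flow cytometry in FITC and PC5.5 channels. Mean ± SD, n = 3.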

The subject of series [3] is MDA-MB-231. Nature of the series: Induction of apoptosis in human MDA-MB-231 cells assessed as viable cells at 0.5 uM measured after 6 hrs by Annexin V-FITC/PI staining based flow cytometry method (reference value: 98.51%). The class given is functional. To be noted: read-out: Activity. In outline: as §1
Series [4] deals with BT-549. Nature of the series: Cytotoxicity against human BT-549 cells assessed as inhibition of cell growth measured after 24 hrs by MTT assay. The class given is functional, cell-based. To be noted: BT-549, 24 h. In outline:
(§2)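 MTT viability assay, 24 h exposure to a concentration series, 10^4 cells/well. Cancer lines were in DMEM (BT549, MDA-MB-231) or RPMI-1640 (HCT116, SW620) with 10% FBS. MCF10A and NCM460 were in DMEM with 20% FBS and 10 ng/ml EGF. MTT at 5 mg/mL for 4 h at 37 °C, formazan dissolved in DMSO, A490. IC50 from curve fit; mean ± SD, at least 6 experiments.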

The subject of series [5] is SW-620. The series can be described thus: Induction of apoptosis in human SW-620 cells assessed as late apoptotic cells at 0.5 uM measured after 6 hrs by Annexin V-FITC/PI staining based flow cytometry method (reference value: 0.05%). The class given is functional. An outline of the steps:
as §1

Series [6] concerns BT-549. The series can be described thus: Induction of apoptosis in human BT-549 cells assessed as early apoptotic cells at 0.5 uM measured after 6 hrs by Annexin V-FITC/PI staining based flow cytometry method (reference value: 1.27%). The class given is functional. An outline of the steps:
as §1

Series [7] concerns HCT-116. Nature of the series: Induction of apoptosis in human HCT-116 cells assessed as viable cells at 0.5 uM measured after 6 hrs by Annexin V-FITC/PI staining based flow cytometry method (reference value: 98.18%). The class given is functional. To be noted: read-out: Activity. An outline of the steps:
as §1

Series [8] concerns SW-620. Nature of the series: Induction of apoptosis in human SW-620 cells assessed as necrotic cells at 0.5 uM measured after 6 hrs by Annexin V-FITC/PI staining based flow cytometry method (reference value: 0.26%). The class given is functional. In outline: as §1
Series [9] relates to HCT-116. Nature of the series: Induction of apoptosis in human HCT-116 cells assessed as necrotic cells at 0.5 uM measured after 6 hrs by Annexin V-FITC/PI staining based flow cytometry method (reference value: 0.37%). The class given is functional. In outline:
as §1

In series [10] the test system is SW-620. The series can be described thus: Cytotoxicity against human SW-620 cells assessed as inhibition of cell growth measured after 24 hrs by MTT assay. The class given is functional, cell-based. The note with it: SW-620, 24 h. An outline of the steps: as §2
Series [11] concerns MDA-MB-231. The series can be described thus: Cytotoxicity against human MDA-MB-231 cells assessed as inhibition of cell growth measured after 24 hrs by MTT assay. The class given is functional, cell-based. To be noted: MDA-MB-231, 24 h. In outline:
as §2

The subject of series [12] is SW-620. Nature of the series: Induction of apoptosis in human SW-620 cells assessed as early apoptotic cells at 0.5 uM measured after 6 hrs by Annexin V-FITC/PI staining based flow cytometry method (reference value: 1.02%). The class given is functional.
Series [13] deals with HCT-116. The series can be described thus: Cytotoxicity against human HCT-116 cells assessed as inhibition of cell growth measured after 24 hrs by MTT assay. The class given is functional, cell-based. The note with it: Homo sapiens, HCT-116, 24 h. An outline of the steps:
as §2

In series [14] the test system is BT-549. The series can be described thus: Induction of apoptosis in human BT-549 cells assessed as viable cells at 0.5 uM measured after 6 hrs by Annexin V-FITC/PI staining based flow cytometry method (reference value: 98.51%). The class given is functional. To be noted: read-out: Activity. In outline: as §1
In series [15] the test system is HCT-116. The series can be described thus: Induction of apoptosis in human HCT-116 cells assessed as early apoptotic cells at 0.5 uM measured after 6 hrs by Annexin V-FITC/PI staining based flow cytometry method (reference value: 1.39%). The class given is functional. An outline of the steps: as §1
Series [16] relates to BT-549. The series can be described thus: Induction of apoptosis in human BT-549 cells assessed as necrotic cells at 0.5 uM measured after 6 hrs by Annexin V-FITC/PI staining based flow cytometry method (reference value: 0.11%). The class given is functional. In outline: as §1
The test system of series [17] is MDA-MB-231. The series can be described thus: Induction of apoptosis in human MDA-MB-231 cells assessed as necrotic cells at 0.5 uM measured after 6 hrs by Annexin V-FITC/PI staining based flow cytometry method (reference value: 0.11%). The class given is functional. An outline of the steps: as §1
Series [18] deals with MDA-MB-231. Nature of the series: Induction of apoptosis in human MDA-MB-231 cells assessed as early apoptotic cells at 0.5 uM measured after 6 hrs by Annexin V-FITC/PI staining based flow cytometry method (reference value: 1.27%). The class given is functional. An outline of the steps: as §1
In another series the test system is NCM460. Nature of the series: Cytotoxicity against human NCM460 cells assessed as inhibition of cell growth measured after 24 hrs by MTT assay. The class given is cell-based. The note with it: Homo sapiens, NCM460, 24 h. In outline:
as §2

Series [19] relates to MDA-MB-231. Nature of the series: Induction of apoptosis in human MDA-MB-231 cells assessed as late apoptotic cells at 0.5 uM measured after 6 hrs by Annexin V-FITC/PI staining based flowcytometry method (reference value: 0.11%). The class given is functional. In outline: as §1
The target of series [20] is T1, Nuclear receptor subfamily 4immunitygroup A member 1. Nature of the series: Binding affinity to recombinant human N-terminal His-tagged Nur77-LBD (367 to 598 residues) expressed in Escherichia coli BL21 DE3 by surface plasmon resonance assay. An outline of the steps: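 His-tagged human Nur77-LBD (367–598) from E. coli BL21 DE3, diluted to 0.05 mg/mL in 10 mM NaAc pH 5.0 and amine-coupled to a CM5 chip (~9000 RU). Compounds at 0.01–5 µM in PBS with 0.4% DMSO, 25 °C, 30 µL/min; 150 s association, 420 s dissociation, regeneration with 10 mM glycine-HCl pH 2.5. Reference- and blank-subtracted; Kd from global 1:1 kinetic fit.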

The test system of another series is MCF-10A. Nature of the series: Cytotoxicity against human MCF-10A cells assessed as inhibition of cell growth measured after 24 hrs by MTT assay. The class given is cell-based. The note with it: Homo sapiens, MCF-10A, 24 h. An outline of the steps: as §2
In series [21] the test system is BT-549. The series can be described thus: Induction of apoptosis in human BT-549 cells assessed as late apoptotic cells at 0.5 uM measured after 6 hrs by Annexin V-FITC/PI staining based flow cytometry method (reference value: 0.11%). The class given is functional. In outline: as §1
The nature of series [22]: MRT(0 to t) in male Sprague-Dawley rat at 5 mg/kg, po measured for 36 hrs by LC-MS/MS analysis. To be noted: in vivo. The class given is ADME, organism-based. An outline of the steps: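 Sprague-Dawley rats (200–220 g), three males and three females per route group. Dosed 5 mg/kg orally or 0.5 mg/kg IV as a solution in DMSO/T-80/H2O (1:5:94 by volume). Heparinized blood was drawn from 5 min to 36 h after IV and 1–36 h after oral dosing. Plasma was protein-precipitated with methanol (2% HCl) plus carbamazepine internal standard and assayed by LC-MS/MS. Parameters were taken from concentration-time data; n = 3 per sex, mean ± SD.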

T1 sequence (P22736 whole entry, the tested form may be a part): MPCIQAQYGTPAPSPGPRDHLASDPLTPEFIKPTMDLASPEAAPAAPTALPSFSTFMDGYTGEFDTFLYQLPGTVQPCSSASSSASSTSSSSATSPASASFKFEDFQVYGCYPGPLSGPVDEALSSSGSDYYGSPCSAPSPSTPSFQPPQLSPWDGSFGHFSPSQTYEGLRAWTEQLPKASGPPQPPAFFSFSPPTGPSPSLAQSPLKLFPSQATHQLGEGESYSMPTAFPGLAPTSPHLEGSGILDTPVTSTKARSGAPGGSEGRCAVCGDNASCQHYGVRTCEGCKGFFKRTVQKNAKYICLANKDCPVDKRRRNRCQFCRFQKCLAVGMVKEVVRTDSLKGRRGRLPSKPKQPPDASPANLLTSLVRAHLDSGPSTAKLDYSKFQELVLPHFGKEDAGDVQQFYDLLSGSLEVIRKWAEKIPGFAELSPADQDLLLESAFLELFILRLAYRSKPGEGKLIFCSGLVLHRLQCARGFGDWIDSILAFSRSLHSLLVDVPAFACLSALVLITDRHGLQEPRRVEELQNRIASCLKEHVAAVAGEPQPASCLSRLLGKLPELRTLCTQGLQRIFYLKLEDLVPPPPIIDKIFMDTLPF

As for `CS(=O)(=O)[O-].Cn1cc([C+](c2ccc(C(F)(F)F)cc2)c2c[nH]c3ccccc23)c2ccccc21`, the Kd in [1] turned out to be 66 nM; in series [20] it was 33 nM. Moreover, the Activity with HCT-116 [2] was 19.94%; in the series with SW-620 [5] it was 62.95%; in the series with BT-549 [6] it was 73.75%; in the series on SW-620 [8] it was 0.38%; in the series with HCT-116 [9] it was 2.3%; in the series with SW-620 [12], 29.59%. Also, the Activity with HCT-116 [15] was found to be 44.48%; in the series with BT-549 [16] it was 0.88%; in the series on MDA-MB-231 [17] it was 0.74%; in the series with MDA-MB-231 [18], 62.49%; with MDA-MB-231 [19] it was 3.04%; in the series on BT-549 [21], 10.97%. For the same compound, the viability at 0.5 µM was found to be 33.7% in the series on MDA-MB-231 [3], 33.3% with HCT-116 [7] and 14.4% in the series with BT-549 [14]. For the same compound, the IC50 in the series with BT-549 [4] stood at 40 nM; with SW-620 [10], 100 nM; in the series with MDA-MB-231 [11], 60 nM; with HCT-116 [13], 90 nM; in the series on NCM460 it was 4630 nM; in the series with MCF-10A, 2190 nM.
Take `CS(=O)(=O)[O-].FC(F)(F)c1ccc([C+](c2c[nH]c3ccccc23)c2c[nH]c3ccccc23)cc1`: the dissociation constant Kd in series [1] amounted to 217 nM; in series [20], 110 nM. For the same compound, the Activity in the series with HCT-116 [2] is given as 3.58%; in the series on SW-620 [5] it was 15.18%; with BT-549 [6], 20.65%; in the series on SW-620 [8] it was 1.47%; in the series with HCT-116 [9] it was 3.81%; in the series on SW-620 [12], 12.97%. For the same compound, the Activity in the series on HCT-116 [15] amounted to 11.05%; with BT-549 [16], 1.17%; in the series with MDA-MB-231 [17] it was 1.47%; with MDA-MB-231 [18], 12.18%; with MDA-MB-231 [19], 0.65%; with BT-549 [21], 4.21%. Further, the figures for the viability at 0.5 µM in the series with MDA-MB-231 [3], in the series on HCT-116 [7] and in the series on BT-549 [14] were 85.7%, 81.6% and 74%, respectively. For the same compound, the IC50 in the series on BT-549 [4] turned out to be 170 nM; with SW-620 [10], 180 nM; with MDA-MB-231 [11], 220 nM; with HCT-116 [13] it was 270 nM; with NCM460, 6840 nM; in the series with MCF-10A, 4290 nM. The compound further showed an MRT last at 36 h in series [22] of 12.3 h.
